Published values pooled from the literature.

CC(C)(O)c1ccccc1-c1ccc2[nH]c(/C=C/c3ccc(C(F)(F)F)cc3)nc2c1  half-life (male human, plasma; oral, 5 mg, single dose, fasted, healthy volunteers): 29.9 h
CC(C)n1cc(C#N)c2cc(-n3cc(C(=O)O)cn3)ccc21  half-life (human, plasma; oral, 25 mg, single dose, fasted, healthy volunteers): 8.1 h
CCn1c2ccccc2c2cc(-n3nncc3-c3ccccc3)ccc21  Vd/F (female BALB/c mouse, plasma; intraperitoneal, 10 mg/kg, single dose): ~0.4 L
COCCOc1cnc2ccn([C@H](C)c3nnc4c(F)cc(-c5cnn(C)c5)cn34)c(=O)c2c1  half-life (human, plasma; oral, 400 mg, multiple doses, once daily, patients): 7.7 h
CC[C@H](C)[C@H](NC(=O)[C@H](CCC(=O)O)NC(=O)[C@H](CO)NC(=O)[C@@H](NC(=O)[C@@H](N)CO)C(C)C)C(=O)N[C@@H](CCC(N)=O)C(=O)N[C@@H](CC(C)C)C(=O)N[C@@H](CCSC)C(=O)N[C@@H](Cc1cnc[nH]1)C(=O)N[C@@H](CC(N)=O)C(=O)N[C@@H](CC(C)C)C(=O)NCC(=O)N[C@@H](CCCCN)C(=O)N[C@@H](Cc1cnc[nH]1)C(=O)N[C@@H](CC(C)C)C(=O)N[C@@H](CC(N)=O)C(=O)N[C@@H](CO)C(=O)N[C@@H](CCSC)C(=O)N[C@@H](CCC(=O)O)C(=O)N[C@@H](CCCN=C(N)N)C(=O)N[C@H](C(=O)N[C@@H](CCC(=O)O)C(=O)N[C@@H](Cc1c[nH]c2ccccc12)C(=O)N[C@@H](CC(C)C)C(=O)N[C@@H](CCCN=C(N)N)C(=O)N[C@@H](CCCCN)C(=O)N[C@@H](CCCCN)C(=O)N[C@@H](CC(C)C)C(=O)N[C@@H](CCC(N)=O)C(=O)N[C@@H](CC(=O)O)C(=O)N[C@H](C(=O)N[C@@H](Cc1cnc[nH]1)C(=O)N[C@@H](CC(N)=O)C(=O)N[C@@H](Cc1ccccc1)C(=O)O)C(C)C)C(C)C  compound remaining (chemical stability, HPLC; aqueous buffer; 0.5 mg/mL, 5 min, pH 6.5): 100%
Cn1cc(-c2ccc(S(=O)(=O)[C@@H]3C[C@@H](C(=O)NC4(C#N)CC4)N(C(=O)C4(C(F)(F)F)CC4)C3)c(C(F)(F)F)c2)cn1  half-life (human, plasma; oral, 100 mg, single dose, fasted, healthy volunteers): 13.1 h
CC(=O)N[C@@H](Cc1ccccc1)C(=O)N[C@@H](Cc1ccccc1)C(=O)N[C@@H](C)C(=O)N[C@@H](CC(C)C)C(=O)NCC(=O)N[C@@H](CC(C)C)C(=O)N[C@@H](C)C(=O)NCC(=O)N[C@@H](CC(=O)O)C(=O)N[C@@H](CC(=O)O)C(=O)O  half-life (chemical stability; human, plasma; 1 mM, pH 7.4): 8.64 h
CCCCC(=O)OCOC(=O)C1CC(C)(C)N([O])C1(C)C (stereo not drawn)  half-life (chemical stability; bovine, serum): 0.817 h
CC[C@H](C)[C@@H]1NC(=O)[C@@](C)(NC(=O)[C@H](CCCNC(=N)N)NC(=O)[C@H](CC(C)C)NC(=O)[C@@H](NC(=O)[C@H](CCC(N)=O)NC(=O)[C@H](CC(C)C)NC(C)=O)[C@@H](C)O)CCCC=CCCC[C@@](C)(C(=O)N[C@@H](CC(C)C)C(=O)N[C@@H](Cc2ccc3ccccc3c2)C(N)=O)NC(=O)[C@H](CCCNC(=N)N)NC(=O)[C@H](CCC(N)=O)NC1=O  Vd (male BALB/c mouse, plasma; intravenous, 15 mg/kg): 0.0946 L/kg
COc1ccc([C@@H]2CN(C(=O)[C@@H](O)CO)C[C@@]2(C)[C@@H](C)O)cc1OC1CN(c2ccc(C)cn2)C1  half-life (human, plasma; oral, 0.5 mg, single dose, healthy volunteers): 11.9 h
CO[C@@H]1[C@H](OC(=O)N2CC(CCN3CCOCC3)C2)CC[C@]2(CO2)[C@H]1[C@@]1(C)O[C@@H]1CC=C(C)C  half-life (human, plasma; subcutaneous, 2.4 mg, single dose, healthy volunteers): 0.69 h
CC(C)(C)c1ccc(O)c(CN(Cc2cc(C(C)(C)C)ccc2O)C2CCC(NC(N)=O)CC2)c1 (stereo not drawn)  Vd (male C57BL/6 mouse, plasma; oral, 10 mg/kg, single dose): 2.79 L
